Data on six compounds can be found in ChEMBL document CHEMBL1128743, “Synthesis of tight binding inhibitors and their action on the proprotein-processing enzyme furin” (J Med Chem, 1995).

SMILES strings stand for the structures.

The term Ki denotes a dissociation constant, usually derived from enzyme kinetics or from competition with a known ligand. A lower Ki goes with higher affinity.

The target of assay [1] is Subtilisin Carlsberg (Bacillus licheniformis) (UniProt P00780). Kind of assay: Inhibitory activity against subtilism Carlsberg; No inhibition.
Subtilisin Carlsberg (Bacillus licheniformis), sequence (P00780 whole entry, looked up): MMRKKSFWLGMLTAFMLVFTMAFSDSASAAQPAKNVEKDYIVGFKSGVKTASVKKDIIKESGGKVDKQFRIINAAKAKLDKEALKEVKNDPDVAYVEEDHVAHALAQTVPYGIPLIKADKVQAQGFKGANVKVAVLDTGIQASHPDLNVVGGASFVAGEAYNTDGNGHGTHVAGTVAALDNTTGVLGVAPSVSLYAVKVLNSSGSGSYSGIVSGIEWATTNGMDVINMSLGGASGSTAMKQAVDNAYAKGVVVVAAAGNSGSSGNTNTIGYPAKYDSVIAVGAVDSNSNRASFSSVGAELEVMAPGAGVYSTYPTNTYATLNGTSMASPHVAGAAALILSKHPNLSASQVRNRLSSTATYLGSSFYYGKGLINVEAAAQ
In a further assay the target is Serine protease 1 (Homo sapiens, UniProt P07477). Kind of assay: Inhibitory activity against trypsin. The procedure, abridged:
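Trypsin was tested in the furin buffer: 100 mM HEPES pH 7.5, 0.5% Triton X-100, 1 mM CaCl2, 1 mM 2-mercaptoethanol.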

The target of the next assay is Furin (Homo sapiens, UniProt P09958). Kind of assay: Inhibitory activity against furin.
Furin, sequence (P09958 whole entry): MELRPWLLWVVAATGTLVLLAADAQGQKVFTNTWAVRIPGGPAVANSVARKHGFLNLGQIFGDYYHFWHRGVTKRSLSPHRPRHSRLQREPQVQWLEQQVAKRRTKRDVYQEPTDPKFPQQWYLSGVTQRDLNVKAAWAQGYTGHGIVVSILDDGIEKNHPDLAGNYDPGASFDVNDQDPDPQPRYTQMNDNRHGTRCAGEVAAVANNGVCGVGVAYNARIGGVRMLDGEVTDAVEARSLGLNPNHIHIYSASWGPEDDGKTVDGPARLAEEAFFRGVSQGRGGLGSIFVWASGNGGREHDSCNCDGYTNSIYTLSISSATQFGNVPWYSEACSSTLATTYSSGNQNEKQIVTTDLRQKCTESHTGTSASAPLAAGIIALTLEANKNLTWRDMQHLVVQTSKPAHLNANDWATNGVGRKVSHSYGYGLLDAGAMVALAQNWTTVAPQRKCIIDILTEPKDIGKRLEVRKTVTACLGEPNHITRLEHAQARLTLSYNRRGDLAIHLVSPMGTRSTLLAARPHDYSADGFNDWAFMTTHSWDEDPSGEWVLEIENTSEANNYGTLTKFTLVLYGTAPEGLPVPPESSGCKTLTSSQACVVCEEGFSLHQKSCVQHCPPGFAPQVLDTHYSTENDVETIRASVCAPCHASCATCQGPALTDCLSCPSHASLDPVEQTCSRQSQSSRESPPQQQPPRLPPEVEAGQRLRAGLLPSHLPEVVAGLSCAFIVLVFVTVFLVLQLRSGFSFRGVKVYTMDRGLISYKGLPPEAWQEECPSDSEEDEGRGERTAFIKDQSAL

Serine protease 1, sequence (P07477 whole entry): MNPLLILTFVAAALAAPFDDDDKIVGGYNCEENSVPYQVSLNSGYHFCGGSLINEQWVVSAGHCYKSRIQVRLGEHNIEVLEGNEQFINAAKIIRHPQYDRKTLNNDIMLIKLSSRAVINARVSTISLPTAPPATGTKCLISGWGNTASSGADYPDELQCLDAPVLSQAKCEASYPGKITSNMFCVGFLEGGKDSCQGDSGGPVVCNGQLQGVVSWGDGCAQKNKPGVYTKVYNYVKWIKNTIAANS

With `CCCCCCCCCCN[C@@H](CCCN=C(N)N)C(=O)N[C@H](C(=O)N[C@@H](CCCCN)C(=O)N[C@@H](CCCN=C(N)N)C(=O)CCC(=O)N[C@@H](C(=O)NCC(=O)N[C@H](CC(C)C)C(=O)OC)C(C)C)C(C)C`, the Ki entry was “Not Active” in assay [1], 20900 nM on Serine protease 1 and 330 nM on Furin.
With `CCCCCCCCCCN[C@@H](CCCNC(=N)N)C(=O)N[C@H](C(=O)N[C@@H](CCCCN)C(=O)N[C@@H](CCCNC(=N)N)C(=O)CN[C@@H](C)C(=O)N[C@H](C(=O)NCC(=O)OC)C(C)C)C(C)C`, at Serine protease 1, the Ki stood at 1900 nM.
In the case of `CCCCCCCCCCN[C@@H](CCCN=C(N)N)C(=O)N[C@H](C(=O)N[C@@H](CCCCN)C(=O)N[C@@H](CCCN=C(N)N)C(=O)CN[C@@H](C)C(=O)N[C@H](C(=O)NCC(N)=O)C(C)C)C(C)C`, at Furin, the Ki was 3.4 nM.
On Furin, `COC(=O)[C@@H](CC(C)C)NC(=O)CNC(=O)[C@H](NC(=O)CCC(=O)[C@H](CCCN=C(N)N)NC(=O)[C@H](CCCCN)NC(=O)[C@@H](NC(=O)[C@H](CCCN=C(N)N)NC(C)=O)C(C)C)C(C)C` came in with a Ki of 350 nM.
`CCCCCCCCCCN[C@@H](CCCN=C(N)N)C(=O)N[C@H](C(=O)N[C@@H](CCCCN)C(=O)N[C@H](CCCN=C(N)N)C(=O)CN[C@@H](C)C(=O)N[C@H](C(=O)NCC(N)=O)C(C)C)C(C)C` had an inhibition constant Ki on Furin of 26 nM.
The compound `CCCCCCCCCCN[C@@H](CCCN=C(N)N)C(=O)N[C@H](C(=O)N[C@@H](CCCCN)C(=O)N[C@@H](CCCN=C(N)N)C(=O)CCC(=O)OC)C(C)C` returned a Ki on Furin of 240 nM.
